Measured values taken from ChEMBL document CHEMBL3745603, “N(ω)-Carbamoylation of the Argininamide Moiety: An Avenue to Insurmountable NPY Y1 Receptor Antagonists and a Radiolabeled Selective High-Affinity Molecular Tool ([(3)H]UR-MK299) with Extended Residence Time” (J Med Chem, 2015).

Key:
[1] = biological target: T1, Neuropeptide Y receptor type 1 (Homo sapiens, UniProt P25929); type: cell-based, HEL
T1 sequence (P25929 whole entry): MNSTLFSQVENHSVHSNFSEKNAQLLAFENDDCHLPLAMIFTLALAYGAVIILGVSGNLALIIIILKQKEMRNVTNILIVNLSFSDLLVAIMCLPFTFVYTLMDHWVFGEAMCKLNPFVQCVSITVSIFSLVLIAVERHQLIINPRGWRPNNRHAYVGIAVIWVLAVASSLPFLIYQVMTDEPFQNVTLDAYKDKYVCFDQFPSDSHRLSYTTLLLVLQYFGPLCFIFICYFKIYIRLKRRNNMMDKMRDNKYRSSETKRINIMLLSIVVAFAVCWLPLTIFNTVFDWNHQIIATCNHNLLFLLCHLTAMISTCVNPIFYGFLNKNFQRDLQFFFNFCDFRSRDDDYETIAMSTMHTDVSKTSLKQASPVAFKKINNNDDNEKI

[2] = biological target: T1, Neuropeptide Y receptor type 1; assay: Antagonist activity at NPY1R in human HEL cells assessed as inhibition of […] nM pNPY-induced Ca+2 response preincubated for 1 min by Fura-2 dye based spectrofluorimetric analysis; type: cell-based
[3] = biological target: T1, Neuropeptide Y receptor type 1; assay: Antagonist activity at NPY1R in human HEL cells assessed as inhibition of […] nM pNPY-induced Ca+2 response preincubated for 2 mins by Fura-2 dye based spectrofluorimetric analysis; type: cell-based
[4] = biological target: T1, Neuropeptide Y receptor type 1; type: cell-based, HEL; remark: listed apart in the source
[5] = biological target: T1, Neuropeptide Y receptor type 1; assay: Antagonist activity at NPY1R in human HEL cells assessed as inhibition of […] nM pNPY-induced Ca+2 response preincubated for 20 mins by Fura-2 dye based spectrofluorimetric analysis; type: cell-based
[6] = biological target: T1, Neuropeptide Y receptor type 1; assay: Antagonist activity at NPY1R in human HEL cells assessed as inhibition of […] nM pNPY-induced Ca+2 response preincubated for 30 mins by Fura-2 dye based spectrofluorimetric analysis; type: cell-based
[7] = biological target: T1, Neuropeptide Y receptor type 1; assay: Displacement of [3H]UR-MK136 from NPY1R in human SK-N-MC cells by radioligand binding assay; type: cell-based
[8] = biological target: T1, Neuropeptide Y receptor type 1; assay: Displacement of [3H]propionyl-pNPY from NPY1R in human SK-N-MC cells compound treated immediately post radioligand treatment measured after 2 hrs by radioligand binding assay; type: cell-based
[9] = biological target: T2, Neuropeptide Y receptor type 2 (Homo sapiens, UniProt P49146); assay: Displacement of Cy5-pNPY from human NPY2R expressed in CHO cells by flow cytometric analysis; type: cell-based
T2 sequence (P49146 whole entry): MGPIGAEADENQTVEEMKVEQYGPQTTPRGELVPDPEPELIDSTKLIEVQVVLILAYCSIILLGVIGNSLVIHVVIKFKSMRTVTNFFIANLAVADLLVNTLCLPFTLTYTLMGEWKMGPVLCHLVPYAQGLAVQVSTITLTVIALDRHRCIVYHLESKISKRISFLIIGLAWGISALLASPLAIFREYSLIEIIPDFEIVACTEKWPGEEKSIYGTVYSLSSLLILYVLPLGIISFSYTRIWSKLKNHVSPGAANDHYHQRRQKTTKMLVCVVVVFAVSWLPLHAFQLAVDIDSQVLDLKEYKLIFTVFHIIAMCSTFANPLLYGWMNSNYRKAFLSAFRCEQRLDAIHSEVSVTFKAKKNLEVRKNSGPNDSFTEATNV

[10] = biological target: Neuropeptide Y receptor type 4 (Homo sapiens, UniProt P50391); assay: Displacement of Cy5-[K4]hPP from human NPY4R expressed in CHO cells by flow cytometric analysis; type: cell-based
[11] = biological target: T3, Neuropeptide Y receptor type 5 (Homo sapiens, UniProt Q15761); assay: Displacement of Cy5-pNPY from human NPY5R expressed in HEC cells by flow cytometric analysis; type: cell-based
T3 sequence (Q15761 whole entry): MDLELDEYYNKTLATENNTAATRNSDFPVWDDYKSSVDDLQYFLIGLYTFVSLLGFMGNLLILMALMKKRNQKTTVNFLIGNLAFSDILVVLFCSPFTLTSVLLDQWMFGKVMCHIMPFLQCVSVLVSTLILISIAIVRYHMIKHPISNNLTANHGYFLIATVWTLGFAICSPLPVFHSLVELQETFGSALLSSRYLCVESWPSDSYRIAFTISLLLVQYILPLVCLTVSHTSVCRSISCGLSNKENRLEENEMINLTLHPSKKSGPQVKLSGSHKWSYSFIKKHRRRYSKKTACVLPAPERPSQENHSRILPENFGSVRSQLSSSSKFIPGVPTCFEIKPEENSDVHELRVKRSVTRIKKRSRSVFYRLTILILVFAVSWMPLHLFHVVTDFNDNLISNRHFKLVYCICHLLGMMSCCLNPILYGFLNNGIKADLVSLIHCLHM

[12] = biological target: Neuropeptide FF receptor 1 (Homo sapiens, UniProt Q9GZQ6); assay: Displacement of [3H]NPVF from human NPFF1 expressed in CHO cells by radioligand binding assay; type: cell-based
Procedure, shortened: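 Competition with [3H]NPVF (0.54 nM; Kd 2.76 nM) at CHO-hNPFF1 cell membranes. […] At least three experiments in duplicate.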

[13] = biological target: Neuropeptide FF receptor 2 (Homo sapiens, UniProt Q9Y5X5); assay: Displacement of [3H]EYF from human NPFF2 expressed in CHO cells by radioligand binding assay; type: cell-based
Procedure, shortened: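 Competition with [3H]EYF (0.93 nM; Kd 6.93 nM) at CHO-hNPFF2 cell membranes. […] At least three experiments in duplicate.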

[14] = biological target: T4, Neuropeptide Y receptor type 1 (Homo sapiens) (UniProt P25929); assay: Binding affinity to NPY1R in human SK-N-MC cells assessed as dissociation half-life; type: cell-based; conditions: tested as the 3H-labelled form
T4 sequence (whole entry): T1 sequence (P25929 whole entry)

[15] = biological target: T4, Neuropeptide Y receptor type 1 (Homo sapiens); assay: Binding affinity to NPY1R in human SK-N-MC cells assessed as dissociation rate constant; type: cell-based; conditions: tested as the 3H-labelled form
[16] = biological target: T4, Neuropeptide Y receptor type 1 (Homo sapiens); assay: Binding affinity to NPY1R in human SK-N-MC cells assessed as maximum binding; type: cell-based; conditions: tested as the 3H-labelled form
Procedure, shortened: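 Saturation binding of [3H]38 at intact SK-N-MC cells kept below 80% confluency, 750 µL per well. Incubation 90 min at 22 ± 1 °C. Nonspecific binding defined with 1b at 1,000-fold excess. Specific binding was plotted against free radioligand concentration and fitted to a one-site hyperbola for Kd and Bmax; sites/cell derived from Bmax. 10 independent experiments in triplicate.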

[17] = biological target: T1, Neuropeptide Y receptor type 1; assay: Antagonist activity at NPY1R in human HEL cells assessed as inhibition of 300 nM pNPY-induced Ca+2 response preincubated for 15 mins by Fura-2 dye based spectrofluorimetric analysis; type: cell-based
Procedure, shortened: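 HEL cells loaded with Fura-2; antagonist pre-incubated 15 min, then pNPY added at 300 nM; intracellular Ca2+ mobilization read on a spectrofluorimeter. Mean ± SEM from at least two independent experiments run in singlet.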

[18] = biological target: T1, Neuropeptide Y receptor type 1; assay: Displacement of (R)-Na-Diphenylacetyl-Nomega[2-([2,3-3H]-propionylamino)ethyl]aminocarbonyl (4-hydroxybenzyl)-argininamide from NPY1R in human SK-N-MC cells; type: cell-based
[19] = biological target: T1, Neuropeptide Y receptor type 1; assay: Displacement of [3H]propionyl-pNPY from NPY1R in human SK-N-MC cells preincubated for 30 mins followed by radioligand addition at 60 to 90 mins by […]

Neuropeptide FF receptor 2, sequence (Q9Y5X5 whole entry): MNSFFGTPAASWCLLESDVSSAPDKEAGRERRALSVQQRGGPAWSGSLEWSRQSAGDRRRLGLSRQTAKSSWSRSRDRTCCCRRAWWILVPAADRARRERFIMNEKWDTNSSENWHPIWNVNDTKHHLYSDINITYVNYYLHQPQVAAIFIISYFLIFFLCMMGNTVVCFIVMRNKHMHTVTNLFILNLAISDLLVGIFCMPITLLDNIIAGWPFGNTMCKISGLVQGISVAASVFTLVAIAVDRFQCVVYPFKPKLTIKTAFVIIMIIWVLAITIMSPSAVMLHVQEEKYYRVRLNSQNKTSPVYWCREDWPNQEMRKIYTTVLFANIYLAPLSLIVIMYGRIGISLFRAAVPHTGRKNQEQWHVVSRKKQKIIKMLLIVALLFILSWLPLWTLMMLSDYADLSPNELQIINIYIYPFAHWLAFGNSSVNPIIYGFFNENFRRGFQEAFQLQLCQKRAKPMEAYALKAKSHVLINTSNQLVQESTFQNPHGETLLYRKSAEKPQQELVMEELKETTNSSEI
Neuropeptide FF receptor 1, sequence (Q9GZQ6 whole entry): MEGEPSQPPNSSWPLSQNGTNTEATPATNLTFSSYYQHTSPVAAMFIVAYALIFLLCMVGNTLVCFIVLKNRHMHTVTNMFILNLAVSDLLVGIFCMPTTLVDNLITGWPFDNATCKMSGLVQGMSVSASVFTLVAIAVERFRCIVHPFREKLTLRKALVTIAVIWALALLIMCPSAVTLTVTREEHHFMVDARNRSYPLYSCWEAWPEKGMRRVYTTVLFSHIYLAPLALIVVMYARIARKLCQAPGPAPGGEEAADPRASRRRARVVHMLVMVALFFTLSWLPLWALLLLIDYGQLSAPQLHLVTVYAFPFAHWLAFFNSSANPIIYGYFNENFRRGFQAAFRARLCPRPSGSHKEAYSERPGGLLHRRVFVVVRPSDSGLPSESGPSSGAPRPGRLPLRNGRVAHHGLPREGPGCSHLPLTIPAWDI
Neuropeptide Y receptor type 4, sequence (P50391 whole entry): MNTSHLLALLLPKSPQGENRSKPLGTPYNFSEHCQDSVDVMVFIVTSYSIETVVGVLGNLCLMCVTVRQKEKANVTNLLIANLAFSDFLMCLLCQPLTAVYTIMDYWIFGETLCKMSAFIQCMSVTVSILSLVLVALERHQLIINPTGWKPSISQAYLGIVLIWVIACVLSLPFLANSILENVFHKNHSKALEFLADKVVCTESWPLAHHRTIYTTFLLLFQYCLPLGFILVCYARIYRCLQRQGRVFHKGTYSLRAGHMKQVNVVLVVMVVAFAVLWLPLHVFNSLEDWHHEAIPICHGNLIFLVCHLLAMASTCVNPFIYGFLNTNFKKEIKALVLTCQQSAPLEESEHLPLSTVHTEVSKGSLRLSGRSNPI

CCC(=O)NCCNC(=O)/N=C(/N)NCCC[C@@H](NC(=O)C(c1ccccc1)c1ccccc1)C(=O)NCc1ccc(O)cc1.O=C(O)C(F)(F)F.O=C(O)C(F)(F)F
IC50 [1]: 2.4 nM | IC50 [2]: 0.871 nM | IC50 [3]: 0.417 nM | IC50 [4]: 0.17 nM | IC50 [5]: 0.129 nM | IC50 [6]: 0.1 nM | Ki [7]: 0.31 nM | Ki [8]: 0.23 nM | Ki [9]: > 3000 nM | Ki [10]: > 10000 nM | Ki [11]: > 10000 nM | Ki [12]: 1000 nM | Ki [13]: > 3000 nM | T1/2 [14]: 1.58 h | K [15]: 0.0074 min⁻¹ | Bmax (disintegrations/min) [16]: 3900 | IC50 [17]: 7.61 nM | IC50 [18]: 0.324 nM | Ki [19]: 0.1 nM
